Among the data in ChEMBL document CHEMBL2380224, “Fragment-based ligand design of novel potent inhibitors of tankyrases” (J Med Chem, 2013) are IC50 and ΔTm values, retold here.

The target of experiment [1] is T1, Protein mono-ADP-ribosyltransferase PARP3 (Homo sapiens, UniProt Q9Y6F1).
T1 sequence (Q9Y6F1 whole entry): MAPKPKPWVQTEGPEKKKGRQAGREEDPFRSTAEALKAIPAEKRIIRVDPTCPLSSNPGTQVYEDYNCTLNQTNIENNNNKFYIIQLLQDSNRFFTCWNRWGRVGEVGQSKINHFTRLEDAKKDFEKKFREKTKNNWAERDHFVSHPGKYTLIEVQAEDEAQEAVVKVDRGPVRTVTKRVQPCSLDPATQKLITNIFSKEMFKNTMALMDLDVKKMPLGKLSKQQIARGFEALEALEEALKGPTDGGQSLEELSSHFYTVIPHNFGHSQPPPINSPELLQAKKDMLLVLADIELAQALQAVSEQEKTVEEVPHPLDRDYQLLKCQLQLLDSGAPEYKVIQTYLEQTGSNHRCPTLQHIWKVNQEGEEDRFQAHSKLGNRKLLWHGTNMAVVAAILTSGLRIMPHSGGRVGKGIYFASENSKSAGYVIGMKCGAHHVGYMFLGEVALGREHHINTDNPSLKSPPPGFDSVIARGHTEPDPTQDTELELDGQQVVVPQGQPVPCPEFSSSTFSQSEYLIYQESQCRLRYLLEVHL
Briefly: Inhibition of PARP3 (unknown origin).

The target of experiment [2] is T2, Poly [ADP-ribose] polymerase tankyrase-2 (Homo sapiens) (UniProt Q9H2K2).
T2 sequence (whole entry): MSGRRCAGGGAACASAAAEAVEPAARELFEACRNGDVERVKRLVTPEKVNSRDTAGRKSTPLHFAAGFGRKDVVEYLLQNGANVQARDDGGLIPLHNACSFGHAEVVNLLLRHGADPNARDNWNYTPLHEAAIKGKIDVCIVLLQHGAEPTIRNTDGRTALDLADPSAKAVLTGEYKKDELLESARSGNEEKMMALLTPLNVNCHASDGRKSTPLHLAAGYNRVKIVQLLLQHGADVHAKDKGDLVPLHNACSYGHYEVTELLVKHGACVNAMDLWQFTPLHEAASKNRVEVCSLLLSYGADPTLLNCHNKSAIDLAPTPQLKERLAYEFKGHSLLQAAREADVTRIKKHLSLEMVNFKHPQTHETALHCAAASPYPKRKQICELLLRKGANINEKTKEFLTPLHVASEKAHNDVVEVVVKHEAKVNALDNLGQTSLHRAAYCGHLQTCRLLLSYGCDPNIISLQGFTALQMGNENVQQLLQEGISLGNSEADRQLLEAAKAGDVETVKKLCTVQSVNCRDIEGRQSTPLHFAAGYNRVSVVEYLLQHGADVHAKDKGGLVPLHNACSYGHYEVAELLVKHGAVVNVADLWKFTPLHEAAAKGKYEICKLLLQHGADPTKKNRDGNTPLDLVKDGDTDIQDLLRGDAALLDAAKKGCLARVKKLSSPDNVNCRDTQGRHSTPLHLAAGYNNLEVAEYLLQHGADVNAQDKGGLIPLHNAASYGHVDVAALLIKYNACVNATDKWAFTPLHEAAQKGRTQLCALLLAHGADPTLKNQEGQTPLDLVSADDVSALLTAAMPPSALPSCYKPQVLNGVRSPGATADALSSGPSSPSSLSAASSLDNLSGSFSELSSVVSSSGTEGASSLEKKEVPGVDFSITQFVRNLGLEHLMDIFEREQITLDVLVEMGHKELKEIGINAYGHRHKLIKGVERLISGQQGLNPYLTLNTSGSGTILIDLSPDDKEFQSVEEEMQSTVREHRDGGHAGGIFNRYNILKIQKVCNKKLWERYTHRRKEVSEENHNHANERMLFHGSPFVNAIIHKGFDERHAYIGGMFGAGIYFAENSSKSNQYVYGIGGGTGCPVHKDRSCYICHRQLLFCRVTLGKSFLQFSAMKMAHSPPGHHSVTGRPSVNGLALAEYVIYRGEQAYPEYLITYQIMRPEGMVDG
The experiment is described as follows: Binding affinity to TNKS2 PARP domain (947 to 1162) (unknown origin) expressed in Escherichia coli BL21(DE3) assessed as thermal stabilization at 125 uM by differential scanning flourimetric analysis. In short, it runs like this:
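DSF dose−response. TNKS2 at 0.2 mg/mL with SYPRO Orange (5×). Compounds were serially diluted in 100% DMSO at 50× the assay concentration. Chymotrypsin (1/100 TNKS2 mass equivalents) was added to the protein–dye mix just before the run. Scanned 25−80 °C at about 2 °C/min, ex 490/em 575 nm, and Tm shift was taken against the DMSO control.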

Each structure is given as a SMILES string.

The term IC50 denotes the point on the concentration scale where inhibition reaches its midpoint. A higher IC50 goes with a need for much substance. For orientation: ΔTm means the change in melting temperature against a reference sample.

`Cc1cc(=O)[nH]c2cc(-c3ccccc3F)ccc12`: the IC50 in experiment [1] was more than 10 µM. Moreover, the ΔTm in experiment [2] was found to be 5.1 °C.
